The data set can be described thus: Toxicity liver stage against HepG2, at 10uM. The conditions noted are these: human, HepG2-A16-CD81EGFP cells; read-out: INHIBITION
Also on record: test concentration 10 uM, cell line HepG2-A16-CD81EGFP. The data set is classed as cell-based. The method, boiled down: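 Uninfected HepG2-A16-CD81EGFP cells, 3 × 10^3 per well, 1536-well, plated on prespotted compound at 10 μM final, parasite-free screening media added to match infected plates; puromycin 10 μM positive, DMSO 0.5% negative; run in parallel with 48 h PbLuc assay at 37 °C, 5% CO2; viability by CellTiter-Glo luminescence, normalized to controls.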
Turning to `COc1ccccc1-c1csc(NC(=O)N2CCN(C)CC2C)n1` (configuration not stated), the cytotoxicity at 10 µM is -3.24%. `Cc1cc(CN2CCC(CNS(=O)(=O)c3ccc(C)s3)CC2)c(C)o1`: the cytotoxicity at 10 µM worked out at 3.39%. The value for `Cc1cccc(-c2ccc(C(=O)NCC3CCCO3)c(=O)[nH]2)c1` (configuration not stated) was -7.36%.

For `Cc1cc(NC(=O)CCN2CCCC2Cn2cccn2)no1` (configuration not stated), the cytotoxicity at 10 µM was -5.09%. The value for `Cc1nccn1-c1ccc(=O)n(CCNC(=O)Cc2ccccc2)n1` was -4.17%.

With `NCC(CO)Cc1ccc(C(F)(F)F)cc1` (configuration not stated), the cytotoxicity at 10 µM was found to be 4.42%. In the case of `COc1cccc([C@@H]2CCN(Cc3cccc(C)n3)C[C@H]2O)c1` it was 2.22%; in that of `COc1cccc(CN2CC[C@H](NC(C)=O)[C@@H](O)CC2)c1F`, -8.63%; in that of `CC(C)N(CC(=O)Nc1ccc(Br)cc1Cl)Cc1cccnc1`, 17.2%.

Turning to `CCOCC(O)CN1CCN(C(=O)c2ccccc2Cl)CC1` (configuration not stated), the cytotoxicity at 10 µM was -1.96%. The value for `Cc1cnn(C2CN(CC(=O)NCCc3cccs3)C2)c1` was -3.92%; that for `O=C(Nc1ccc(N2CCCC2)nc1)N1CCc2ccccc2C1` was -10.2%; that for `CC(=O)c1ccc(-c2cnn(CC(=O)Nc3cc(C)nn3C)c2)nc1` was -6.93%. In the case of `c1cc(-c2nc(CN3CCn4c(nnc4C4CC4)C3)cs2)cs1` it was -2.22%; in that of `O=c1cc(Cn2cncn2)nc2n1CCCN(CCN1CCCC1)C2`, 2.78%; in that of `CCN1CCCC(O)(CNCc2ccccn2)C1` (configuration not stated), -5.69%. In the case of `COc1ccc(NC(=O)N2CCOCC(CN(C)C)C2)c(C)c1` (configuration not stated) it was 0.124%. With `O=C(CC1[C@H]2CN(Cc3ccsc3)C[C@@H]12)N1CCCC1` (some centres not stated), the cytotoxicity at 10 µM was -1.16%. For the molecule `FC(F)(F)c1cc(C2CCCN(Cc3ccncc3)C2)n[nH]1` (configuration not stated), the cytotoxicity at 10 µM was -52.8%. In the case of `Cn1nc(C(=O)N2CCOCC2)c2c1CN(CC1CCC1)C2` it was -103%; in that of `CC1=Nc2c(c(=O)[nH]n2C2CCCC2)C(c2cccc(O)c2)S1` (configuration not stated), 4.8%; in that of `O=C1[C@@H]2CC[C@@H](CN(Cc3nnc(C4CC4)o3)C2)N1Cc1cscn1`, 9.57%. The value for `CN(C)C(=O)CN1CCC2(CC1)COC2` was 5.53%. In the case of `COc1ccc(CN(C)CC2(O)CCNC2)cc1` (configuration not stated) it was -1.68%; in that of `Cn1ccnc1-c1cnn(CC(=O)Nc2ccnn2C)c1`, -10.1%.

Consider `C1CC(CN2CCCCC2C2OCCO2)C1` (configuration not stated), for which the cytotoxicity at 10 µM was -12.8%. The value for `CCC(C(=O)N(C)CCC1=CCN(C)CC1)c1ccccc1` (configuration not stated) was -10.9%; that for `COC(=O)CCCC(=O)N1CCC(CO)(CCc2ccccc2)CC1` was 1.34%; that for `CC(NC(=O)C1CCCC1)c1nc(-c2ccccc2)c[nH]1` (configuration not stated) was 6%.

As for `Cc1cnn(CC2CCCN2C(=O)c2ccccc2-n2cnnn2)c1` (configuration not stated), the cytotoxicity at 10 µM was -35.7%.

`O=C(O)CCCC(=O)Nc1cnn(COc2ccc(F)cc2Cl)c1`: the cytotoxicity at 10 µM came to 8.69%.

On to `CCC(C)(C)NC(=O)c1scnc1Cl`, for which the cytotoxicity at 10 µM is -0.47%. The value for `CC(C)c1nnc(CN2CC(n3cccn3)C2)o1` was -149%; that for `O=C(NCC1CC1)C1CCC2(CCN(C(=O)c3ccncc3)CC2)O1` (configuration not stated) was -0.0368%; that for `Cc1n[nH]c(C2CN(CC(=O)NCCc3ccccc3)CCO2)n1` (configuration not stated) was 10.2%.

Take `c1ccc(CN2C[C@@H]3CC[C@H]2CN(Cc2nnc(C4CC4)o2)C3)cc1`: the cytotoxicity at 10 µM was -22.4%. With `c1csc(N2CCN(Cc3cc4n(n3)CCNC4)CC2)n1`, the cytotoxicity at 10 µM was -3.59%. In the case of `O=C(O)c1ccc(OC2CCOCC2)cc1` it was -6.11%; in that of `CNC(=O)[C@H]1C[C@@H]2CN(C(=O)c3cncc(C)c3)C[C@@H]2N1C`, -107%. Turning to `Nc1nc(C(=O)NCC2CCC3(CCNCC3)CO2)cs1` (configuration not stated), the cytotoxicity at 10 µM was 21%. In the case of `c1cncc(N2CCCC3(CCN(CC4CCCO4)CC3)C2)c1` (configuration not stated), the cytotoxicity at 10 µM was 5.15%.

As to `Cc1ccc(CN2C[C@H]3CN(Cc4ccccc4Cl)CCN3C2=O)cc1`, the cytotoxicity at 10 µM is -10.3%. The value for `CS(=O)(=O)c1ccc(NC(=O)N2CCc3sccc3C2)cn1` was 85.1%; that for `CC(=O)N1N=C(c2ccccc2)OC1C(=O)NCCc1cccc(F)c1` (configuration not stated) was -1.08%; that for `Cc1nc(CN2CCc3ncnc(C)c3CC2)cs1` was -1.8%. In the case of `COCC(=O)NC[C@H]1OC[C@@H](NC2CCC(F)(F)CC2)[C@@H]1O` it was -3.32%; in that of `Cn1cnc2c1CCN(Cc1c(Cl)ccc3cccnc13)C2`, 5.55%; in that of `COc1cccc(CCCN2CCC(N(C)S(C)(=O)=O)CC2)c1`, -3.88%. For the molecule `O=C(C1CCC1)N1C[C@H]2CNC[C@H]2C1`, the cytotoxicity at 10 µM was -4.1%. As to `Cc1ccc(C(=O)NCCC2CCN(C)CC2)cc1N(C)S(C)(=O)=O`, the cytotoxicity at 10 µM is -15.1%. The value for `CN(C(=O)c1ccncc1)c1ccccc1S(C)(=O)=O` was 7.39%. In the case of `CCN1CC2(CC1=O)CN(C(=O)c1ccco1)CCN(C(=O)N(C)C)C2` (configuration not stated) it was -8.37%; in that of `CCn1cc(S(=O)(=O)N2CCC(C)Sc3ccccc32)cn1` (configuration not stated), 3.34%. In the case of `COCCNc1ncc(-c2cccc(OC)c2)c(-c2nccn2C)n1` it was 7.49%. `CN(Cc1nc(COc2ccccc2)no1)CC1Cc2ccccc2O1` (configuration not stated): the cytotoxicity at 10 µM is -4.4%. In the case of `CCC1CN(CC(=O)NCC(C)C)CCO1` (configuration not stated) it was 14.4%; in that of `Cc1nc2nc(C)c3c(=O)n(-c4ccn[nH]4)ccc3n2n1`, 0.87%; in that of `Cc1ccc(N2C[C@H](O)[C@@H](N3CCN(c4ccccn4)CC3)C2)nn1`, -0.442%.

Take `O=C(O)c1csc(S(=O)(=O)N2CCCc3cccc(OC(F)F)c32)c1`: the cytotoxicity at 10 µM was -13.5%. Take `N#Cc1cc(CSCCN2CCOCC2)ccc1F`: the cytotoxicity at 10 µM is -7.73%.

As to `O=C(C1CCN(c2nc3nc[nH]c(=O)c3s2)CC1)N1CCCCC1`, the cytotoxicity at 10 µM is -5.55%. In the case of `COC(=O)CCC(=O)N1CCC2(CN(Cc3ccc(Cl)cc3)C2)C1` it was 5.7%; in that of `Cc1ccc(Nc2c(C#N)c(=O)n(C)c(=O)n2C)cc1F`, -4.99%.

Turning to `CC(=O)c1cc(CC(=O)N2CCCC2c2nc(C(C)C)no2)cs1` (configuration not stated), the cytotoxicity at 10 µM was determined as 3.07%. The value for `CCN1CCc2[nH]cnc2C12CCN(c1ncc(C(=O)O)cc1Cl)CC2` was 1.46%; that for `CCOC(=O)CNC(=O)N1CCOC(Cc2ccc(OC)cc2)C1` (configuration not stated) was -7.99%; that for `CCn1cnnc1C1CCN(C(=O)C(OC)c2ccccc2)CC1` (configuration not stated) was 5.25%. On to `COCC(=O)N1CCc2ccccc2C12CCNCC2`, for which the cytotoxicity at 10 µM is -0.602%. The value for `COCCC(=O)N1CC2(CCN(Cc3ccccc3Cl)CC2)C1` was -73.1%; that for `N#Cc1ccc(S(=O)(=O)N2CC(CC(=O)O)c3ccccc32)cc1` (configuration not stated) was 0.513%. In the case of `O=C(CC1CCCC1)N1C[C@H](OCc2ccncc2)[C@H]2OCCC[C@H]21` it was 2.75%; in that of `Cc1ncc(CNC(=O)N(C)C2CCN(c3ccccc3)C2=O)s1` (configuration not stated), -14.7%. As to `Cc1noc(C)c1CC(=O)N[C@@H]1CC[C@@H](Oc2ccccc2)[C@@H]1O`, the cytotoxicity at 10 µM was found to be 2.04%. In the case of `Cc1ccc(CNC(=O)N2CCCCC2CCNS(C)(=O)=O)cc1` (configuration not stated) it was -0.524%; in that of `COc1ncccc1C(=O)N1CCCC(c2cc(C)[nH]n2)C1` (configuration not stated), -7.49%. The value for `COc1ccc(C(=O)NCC2CCCN(C3CCOCC3)C2)c(O)c1` (configuration not stated) was 5.21%; that for `Cn1nc(CNS(=O)(=O)Cc2ccccc2F)c2c1CCCC2` was -0.0785%; that for `O=C(c1cn(CC(=O)N2CCc3[nH]cnc3C2)c2ccccc12)C1CC1` was 10.2%. Turning to `Cc1nn(C)c(C)c1C1CCCN1CC(=O)NCc1ccccn1` (configuration not stated), the cytotoxicity at 10 µM is 0.702%. The value for `c1ccc(CN2Cc3[nH]nc(COCC4CC4)c3C2)nc1` was -1.83%. Turning to `COc1ccc(C2SCC(=O)Nc3ccsc32)cc1` (configuration not stated), the cytotoxicity at 10 µM was 10.5%.

Regarding `COc1cccc2cc(CNC(=O)N3CCS(=O)(=O)CC3)oc12`, the cytotoxicity at 10 µM is -19.3%. In the case of `Cc1ccc(Cl)cc1NC(=O)C1CC(=O)N(Cc2ccccn2)C1` (configuration not stated) it was 4.67%. As for `Cn1ccnc1CN1CCC2(CC(=O)N(c3ccsc3)C2)C1` (configuration not stated), the cytotoxicity at 10 µM is -82.7%. In the case of `O=C(C1CCCCC1)N1C[C@@H]2CCN(c3cnccn3)C[C@@H]2C1` it was 5.68%; in that of `NC(=O)CCOc1nc(-c2ccccc2Cl)no1`, -1.64%; in that of `CCCS(=O)(=O)N1CCC(NC(=O)c2ccc(Cl)s2)CC1`, 22.4%. The value for `CC(C)OCCCNC(=O)CS(=O)(=O)Cc1ccc(Cl)cc1` was -2.87%; that for `CN(Cc1ccncc1)C1CC2(CCN(c3ncccn3)CC2)C1` was 13.1%; that for `COC(=O)Nc1ccc(CNc2cncc(-n3cccn3)n2)cc1` was -5.78%.

Regarding `NC(=O)CN1CCOCC(Cc2ccccc2)C1` (configuration not stated), the cytotoxicity at 10 µM is 0.579%. The value for `CC(C(=O)NCc1ccc(N2CCCCC2)nc1)n1cncn1` (configuration not stated) was -10.3%.

Regarding `COCCNC(=O)Nc1ccc(CN2CCOC2=O)cc1`, the cytotoxicity at 10 µM was -4.62%. The value for `Cc1cc(C2CCCN2C(=O)NCc2cccc(F)c2)on1` (configuration not stated) was 24.8%; that for `CN(Cc1cc(Br)cn1C)C(=O)c1cc(Cl)ccn1` was -11%. With `CCCC(=O)NCCc1nc(N(C)C)ncc1-c1ccncc1`, the cytotoxicity at 10 µM was determined as 2.92%.

As to `CCc1nc(CN2CCCN(C(=O)C(CC)OC)CC2)cs1` (configuration not stated), the cytotoxicity at 10 µM was -15.8%.

The values are drawn from ChEMBL document CHEMBL4513216, “Probing the Open Global Health Chemical Diversity Library for Multistage-Active Starting Points for Next-Generation Antimalarials” (ACS Infect Dis, 2020).
